According to ChEMBL document CHEMBL5303300, “EUbOPEN Chemogenomics Library - Multiplex” (2023):
Where “and” joins values, the source holds several entries; their conditions need not be identical. Equal entries are not always repeated.

Test system: Fibroblast
Assay: Multiplex assay against human fibroblast
Assay type: toxicity, cell-based
Conditions: number of replicates 2
Procedure, shortened: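 Hoechst33342, BioTracker Green Microtubule Cytoskeleton Dye, MitoTracker Red and Annexin V Alexa Fluor 680 were added to live cells at seeding, and imaging on a CQ1 microscope at 37°C and 5% CO2 followed compound addition. Gating by CellPathfinder machine learning separated cells into Hoechst high-intensity objects or normal cells, then normal cells into healthy, pyknosed or fragmented nuclei, then pyknosed cells into mitotic or apoptotic. Per cents of healthy-nucleus cells are reported for the tubulin, mitochondrial-mass and membrane-permeability phenotypes.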

[1] = 12 h, 1 µM, compound concentration 1 uM
[2] = 12 h, 10 µM, compound concentration 10 uM
[3] = 24 h, 1 µM, compound concentration 1 uM
[4] = 24 h, 10 µM, compound concentration 10 uM
[5] = 48 h, 1 µM, compound concentration 1 uM
[6] = 48 h, 10 µM, compound concentration 10 uM

## Cl.Clc1ccc2nsnc2c1NC1=NCCN1 [TIZANIDINE HYDROCHLORIDE]
[1]
  Population Apoptotic (%): 50% and 48%
  Population Fragmented Nuclei (%): 10%
  Population Healthy Nuclei (%): 62%
  Population Hoechst High Intensity Objects (%): 0%
  Population Membrane Permeable-Phenotype (%): 4% and 7%
  Population Mitochondria Different-Phenotype (%): 0%
  Population Mitotic Cells (%): 49% and 51%
  Population Normal (%): 100%
  Population Pyknosed Nuclei (%): 26% and 27%
  Population Tubulin-Different-Phenotype (%): 10% and 5%
  Total Cell Count: 192 and 172
[2]
  Population Apoptotic (%): 36%
  Population Fragmented Nuclei (%): 16% and 15%
  Population Healthy Nuclei (%): 68% and 70%
  Population Hoechst High Intensity Objects (%): 0%
  Population Membrane Permeable-Phenotype (%): 5% and 3%
  Population Mitochondria Different-Phenotype (%): 3% and 1%
  Population Mitotic Cells (%): 63%
  Population Normal (%): 100%
  Population Pyknosed Nuclei (%): 15% and 13%
  Population Tubulin-Different-Phenotype (%): 14% and 8%
  Total Cell Count: 194 and 264
[3]
  Population Apoptotic (%): 67% and 56%
  Population Fragmented Nuclei (%): 9% and 13%
  Population Healthy Nuclei (%): 60% and 57%
  Population Hoechst High Intensity Objects (%): 0%
  Population Membrane Permeable-Phenotype (%): 6%
  Population Mitochondria Different-Phenotype (%): 1% and 0%
  Population Mitotic Cells (%): 32% and 44%
  Population Normal (%): 100%
  Population Pyknosed Nuclei (%): 29% and 28%
  Population Tubulin-Different-Phenotype (%): 14% and 8%
  Total Cell Count: 176 and 173
[4]
  Population Apoptotic (%): 71% and 45%
  Population Fragmented Nuclei (%): 12% and 14%
  Population Healthy Nuclei (%): 71% and 72%
  Population Hoechst High Intensity Objects (%): 0%
  Population Membrane Permeable-Phenotype (%): 6% and 4%
  Population Mitochondria Different-Phenotype (%): 3% and 1%
  Population Mitotic Cells (%): 28% and 54%
  Population Normal (%): 100% and 99%
  Population Pyknosed Nuclei (%): 15% and 12%
  Population Tubulin-Different-Phenotype (%): 12% and 8%
  Total Cell Count: 182 and 271
[5]
  Population Apoptotic (%): 68% and 59%
  Population Fragmented Nuclei (%): 11% and 15%
  Population Healthy Nuclei (%): 71% and 63%
  Population Hoechst High Intensity Objects (%): 0%
  Population Membrane Permeable-Phenotype (%): 6% and 11%
  Population Mitochondria Different-Phenotype (%): 0%
  Population Mitotic Cells (%): 31% and 40%
  Population Normal (%): 100% and 99%
  Population Pyknosed Nuclei (%): 17% and 20%
  Population Tubulin-Different-Phenotype (%): 12% and 3%
  Total Cell Count: 186 and 203
[6]
  Population Apoptotic (%): 72% and 60%
  Population Fragmented Nuclei (%): 13% and 12%
  Population Healthy Nuclei (%): 70% and 78%
  Population Hoechst High Intensity Objects (%): 0%
  Population Membrane Permeable-Phenotype (%): 5% and 2%
  Population Mitochondria Different-Phenotype (%): 0%
  Population Mitotic Cells (%): 27% and 39%
  Population Normal (%): 100% and 99%
  Population Pyknosed Nuclei (%): 15% and 8%
  Population Tubulin-Different-Phenotype (%): 8% and 2%
  Total Cell Count: 193 and 260

## CCN(CC)C/C=C/C(=O)Nc1cc2c(Nc3ccc(F)c(Cl)c3)ncnc2cc1OCC1CC1
[1]
  Population Apoptotic (%): 48% and 35%
  Population Fragmented Nuclei (%): 14% and 17%
  Population Healthy Nuclei (%): 62% and 55%
  Population Hoechst High Intensity Objects (%): 0%
  Population Membrane Permeable-Phenotype (%): 10% and 15%
  Population Mitochondria Different-Phenotype (%): 2% and 4%
  Population Mitotic Cells (%): 51% and 65%
  Population Normal (%): 100%
  Population Pyknosed Nuclei (%): 22% and 26%
  Population Tubulin-Different-Phenotype (%): 61% and 56%
  Total Cell Count: 189 and 225
[2]
  Population Apoptotic (%): 63% and 58%
  Population Fragmented Nuclei (%): 19% and 20%
  Population Healthy Nuclei (%): 47% and 51%
  Population Hoechst High Intensity Objects (%): 0%
  Population Membrane Permeable-Phenotype (%): 25% and 20%
  Population Mitotic Cells (%): 36% and 41%
  Population Normal (%): 100%
  Population Pyknosed Nuclei (%): 33% and 27%
  Population Tubulin-Different-Phenotype (%): 92% and 87%
  Total Cell Count: 209 and 264
[3]
  Population Apoptotic (%): 52% and 62%
  Population Fragmented Nuclei (%): 17% and 20%
  Population Healthy Nuclei (%): 60% and 64%
  Population Hoechst High Intensity Objects (%): 1% and 0%
  Population Membrane Permeable-Phenotype (%): 2% and 4%
  Population Mitochondria Different-Phenotype (%): 7% and 12%
  Population Mitotic Cells (%): 47% and 37%
  Population Normal (%): 98% and 100%
  Population Pyknosed Nuclei (%): 22% and 15%
  Population Tubulin-Different-Phenotype (%): 75% and 62%
  Total Cell Count: 192 and 231
[4]
  Population Apoptotic (%): 91% and 85%
  Population Fragmented Nuclei (%): 13% and 8%
  Population Healthy Nuclei (%): 13% and 19%
  Population Hoechst High Intensity Objects (%): 0%
  Population Membrane Permeable-Phenotype (%): 14% and 16%
  Population Mitochondria Different-Phenotype (%): 71% and 56%
  Population Mitotic Cells (%): 8% and 14%
  Population Normal (%): 99%
  Population Pyknosed Nuclei (%): 72% and 71%
  Population Tubulin-Different-Phenotype (%): 95% and 89%
  Total Cell Count: 154 and 190
[5]
  Population Apoptotic (%): 73% and 53%
  Population Fragmented Nuclei (%): 28% and 25%
  Population Healthy Nuclei (%): 59% and 63%
  Population Hoechst High Intensity Objects (%): 0%
  Population Membrane Permeable-Phenotype (%): 3% and 1%
  Population Mitochondria Different-Phenotype (%): 10% and 8%
  Population Mitotic Cells (%): 26% and 46%
  Population Normal (%): 100% and 99%
  Population Pyknosed Nuclei (%): 12% and 11%
  Population Tubulin-Different-Phenotype (%): 68% and 45%
  Total Cell Count: 210 and 233
[6]
  Population Apoptotic (%): 92% and 94%
  Population Fragmented Nuclei (%): 22% and 28%
  Population Healthy Nuclei (%): 10% and 21%
  Population Hoechst High Intensity Objects (%): 0%
  Population Membrane Permeable-Phenotype (%): 41% and 38%
  Population Mitochondria Different-Phenotype (%): 29% and 19%
  Population Mitotic Cells (%): 7% and 5%
  Population Normal (%): 100%
  Population Pyknosed Nuclei (%): 67% and 49%
  Population Tubulin-Different-Phenotype (%): 47% and 93%
  Total Cell Count: 168 and 145
